From ChEMBL document CHEMBL1121848, “Inactivation of trypsin-like proteases by depsipeptides of p-guanidinobenzoic acid” (J Med Chem, 1981)

Tests used:
[1] = Second order rate constant was determined in the inactivation of HPK
In short: (§1)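 Trypsin or human plasma kallikrein (10^-6 to 10^-9 M final) was inactivated at 25 °C by ester in water (10^-3 to 10^-6 M final) in 50 mM Pipes, pH 7.0, with 200 mM NaCl. Activity decayed first-order. Individual constants k_2 (min⁻¹) and K_m (M) were resolved for each enzyme.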

[2] = Second order rate constant was determined in the inactivation of trypsin; in short: as §1
[3] = Compound was evaluated for the reactivity in the inactivation of trypsin like enzyme
In short: (§2)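 Each enzyme (10^-6 to 10^-9 M final) was incubated at 25 °C with inhibitor dissolved in water (10^-3 to 10^-6 M final) in 50 mM Pipes, pH 7.0, with 200 mM NaCl. Loss of activity was treated as first-order to give k_app. Reactivity was k_app divided by inhibitor concentration.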

[4] = target: Plasma kallikrein (Homo sapiens) (UniProt P03952); experiment: Compound was evaluated for the reactivity in the inactivation of trypsin like enzyme Human plasma Kallikrein
Acrosin (Sus scrofa) = Acrosin (Sus scrofa) (UniProt P08001); experiment: Compound was evaluated for the reactivity in the inactivation of trypsin like boar acrosin
Plasminogen = experiment: Compound was evaluated for the reactivity in the inactivation of trypsin like enzyme plasmin; in short: as §2
[5] = target: Urokinase-type plasminogen activator (Homo sapiens) (UniProt P00749); experiment: Compound was evaluated for the reactivity in the inactivation of trypsin like Urokinase-type plasminogen activator; in short: as §2

Sequence of Plasma kallikrein (Homo sapiens) (P03952 whole entry, looked up): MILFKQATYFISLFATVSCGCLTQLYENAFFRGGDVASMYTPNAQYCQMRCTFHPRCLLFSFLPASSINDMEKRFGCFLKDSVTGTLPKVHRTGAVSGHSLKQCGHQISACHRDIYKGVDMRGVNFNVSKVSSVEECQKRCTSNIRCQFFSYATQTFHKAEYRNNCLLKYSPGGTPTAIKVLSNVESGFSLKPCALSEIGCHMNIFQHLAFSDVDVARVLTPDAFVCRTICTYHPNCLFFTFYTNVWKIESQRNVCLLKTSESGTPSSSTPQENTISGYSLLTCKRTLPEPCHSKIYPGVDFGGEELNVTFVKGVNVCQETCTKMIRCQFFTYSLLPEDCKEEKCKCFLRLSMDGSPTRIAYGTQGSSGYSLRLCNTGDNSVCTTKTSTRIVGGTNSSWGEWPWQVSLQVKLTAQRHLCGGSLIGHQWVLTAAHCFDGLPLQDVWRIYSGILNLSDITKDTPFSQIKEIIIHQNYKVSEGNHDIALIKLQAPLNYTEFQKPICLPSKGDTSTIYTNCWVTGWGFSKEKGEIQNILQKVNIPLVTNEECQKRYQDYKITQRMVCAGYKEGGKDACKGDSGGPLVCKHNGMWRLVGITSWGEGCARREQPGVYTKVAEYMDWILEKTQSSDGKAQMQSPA
Sequence of Acrosin (Sus scrofa) (P08001 whole entry, looked up): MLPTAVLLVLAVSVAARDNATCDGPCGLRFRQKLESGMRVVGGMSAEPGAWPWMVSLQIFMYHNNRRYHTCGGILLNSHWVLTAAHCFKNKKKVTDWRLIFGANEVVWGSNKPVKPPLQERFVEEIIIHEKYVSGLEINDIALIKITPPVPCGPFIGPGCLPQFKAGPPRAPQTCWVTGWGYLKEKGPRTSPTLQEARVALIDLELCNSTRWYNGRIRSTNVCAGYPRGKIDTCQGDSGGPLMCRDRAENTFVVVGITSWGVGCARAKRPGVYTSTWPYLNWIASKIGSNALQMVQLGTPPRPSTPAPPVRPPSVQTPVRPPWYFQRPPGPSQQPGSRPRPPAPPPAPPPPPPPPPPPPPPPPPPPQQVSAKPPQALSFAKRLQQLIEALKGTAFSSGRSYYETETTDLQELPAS

k2 [1] [min⁻¹]	k2 [2] [min⁻¹]	Reactivity [3]	Reactivity [4]	Reactivity (Acrosin (Sus scrofa))	Reactivity (Plasminogen)	Reactivity [5]	Structure (SMILES)
0.83	1.27	32000	2600				CC(=O)O.N=C(N)Nc1ccc(C(=O)OCC(=O)N[C@@H](Cc2ccccc2)C(=O)N2CCC[C@H]2C(N)=O)cc1
0.344	0.832	10200	2000				CC(=O)O.N=C(N)Nc1ccc(C(=O)OCC(=O)NCC(=O)NCC(N)=O)cc1
0.87	0.74	11200	2000	114000	441	5	CC(=O)O.CC(C)C(NC(=O)COC(=O)c1ccc(NC(=N)N)cc1)C(N)=O (centres undefined)
1.25	0.523	17000	2800	117000	644	300	CC(=O)O.N=C(N)Nc1ccc(C(=O)OCC(N)=O)cc1
0.84	0.748	13400	1400				CC(=O)O.C[C@H](NC(=O)COC(=O)c1ccc(NC(=N)N)cc1)C(=O)N[C@@H](Cc1ccccc1)C(N)=O
0.74	3.24	46000	8600	207000	753	21	CC(=O)O.N=C(N)Nc1ccc(C(=O)OCC(=O)NC(Cc2ccccc2)C(N)=O)cc1 (centres undefined)
	1.89	259	26	200000		11	CC(=O)O.CCOC(=O)c1ccc(NC(=N)N)cc1
0.1	3.7	14200	3000		743	32	CC(=O)O.CC(OC(=O)c1ccc(NC(=N)N)cc1)C(=O)NC(Cc1ccccc1)C(N)=O (centres undefined)
